From ChEMBL document CHEMBL6092210, “Synthesis, in vitro and in vivo biological evaluation of novel dual compounds targeting both acetylcholinesterase and serotonergic 5-HT4 receptors with potential interest in the treatment of Alzheimer's disease” (Eur J Med Chem, 2024)

What was measured:
Acetylcholinesterase [1] = biological target: T1, Acetylcholinesterase (Homo sapiens, UniProt P22303); assay: Inhibition of recombinant human erythrocyte AChE using acetyl-or butyrylthiocholine iodide as substrate at 1 x 10^-6M preincubated for 5 mins followed by substrate addition and measured every min for 10 mins by Ellman's method relative to control; conditions: dose 1.0 10^-6M, time 15.0 min
T1 sequence (P22303 whole entry): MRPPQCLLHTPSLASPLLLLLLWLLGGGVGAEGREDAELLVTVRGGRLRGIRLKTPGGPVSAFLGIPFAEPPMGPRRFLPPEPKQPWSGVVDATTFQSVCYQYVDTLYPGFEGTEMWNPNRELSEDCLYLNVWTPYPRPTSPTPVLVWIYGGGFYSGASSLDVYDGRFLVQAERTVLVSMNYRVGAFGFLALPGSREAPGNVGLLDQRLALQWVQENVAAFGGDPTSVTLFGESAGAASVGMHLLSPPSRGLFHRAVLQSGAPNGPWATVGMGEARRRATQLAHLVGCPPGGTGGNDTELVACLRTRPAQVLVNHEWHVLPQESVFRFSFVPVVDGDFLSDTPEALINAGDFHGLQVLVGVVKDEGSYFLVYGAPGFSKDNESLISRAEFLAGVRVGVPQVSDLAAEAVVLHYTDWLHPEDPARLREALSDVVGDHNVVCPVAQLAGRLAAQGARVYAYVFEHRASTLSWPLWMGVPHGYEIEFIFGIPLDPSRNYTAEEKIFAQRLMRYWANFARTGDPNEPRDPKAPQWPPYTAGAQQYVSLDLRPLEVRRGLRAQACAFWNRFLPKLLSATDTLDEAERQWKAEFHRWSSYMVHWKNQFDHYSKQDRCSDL
How it was run: (§1)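 AChE from human erythrocytes (0.05 U final) or recombinant AChE (0.025 U final), diluted in 20 mM HEPES pH 8 with 0.1 % Triton X-100, in an Ellman assay. DTNB is 0.3 mM in phosphate buffer pH 7.4 and compound is in DMSO. Enzyme and compound are preincubated 5 min at 25 °C. Reaction starts with 1 mM acetylthiocholine iodide solution.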

Acetylcholinesterase [2] = biological target: T1, Acetylcholinesterase; assay: Inhibition of recombinant human erythrocyte AChE using acetyl-or butyrylthiocholine iodide as substrate preincubated for 5 mins followed by substrate addition and measured every min for 10 mins by Ellman's method
[3] = biological target: T2, 5-hydroxytryptamine receptor 4 (Homo sapiens, UniProt Q13639); assay: Inhibition of human recombinant 5HT4 receptor at 1 x 10^-6M incubated for 60 mins relative to control; conditions: dose 1.0 10^-6M
T2 sequence (Q13639 whole entry): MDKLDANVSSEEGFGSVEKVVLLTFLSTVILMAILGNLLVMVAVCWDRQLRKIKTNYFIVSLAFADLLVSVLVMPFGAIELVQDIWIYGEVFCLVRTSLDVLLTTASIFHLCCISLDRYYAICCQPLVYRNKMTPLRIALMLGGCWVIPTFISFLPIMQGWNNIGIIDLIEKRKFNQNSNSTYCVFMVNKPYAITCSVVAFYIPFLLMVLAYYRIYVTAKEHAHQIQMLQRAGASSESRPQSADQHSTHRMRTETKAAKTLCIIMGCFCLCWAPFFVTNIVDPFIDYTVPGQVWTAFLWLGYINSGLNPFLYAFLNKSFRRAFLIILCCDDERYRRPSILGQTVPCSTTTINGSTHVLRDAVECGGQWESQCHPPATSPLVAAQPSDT
How it was run: (§2)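 Membranes (2.5 μg protein) from a stable recombinant line expressing h5-HT4(b) receptor. Incubated in duplicate at 25 °C for 60 min with 0.2 nM [3H]-GR113808 in 25 mM Tris pH 7.4, with drug at 10^-6 or 10^-8 M. GF/C filtration; non-specific binding defined with 30 μM serotonin. Ki from five-point inhibition curves, ± SD.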

[4] = biological target: T2, 5-hydroxytryptamine receptor 4; assay: Inhibition of human recombinant 5HT4 receptor at 1 x 10^-8M incubated for 60 mins relative to control; conditions: dose 1.0 10^-8M; how it was run: as §2
Acetylcholinesterase [5] = biological target: T1, Acetylcholinesterase; assay: Inhibition of recombinant human erythrocyte AChE using acetyl-or butyrylthiocholine iodide as substrate at 1 x 10^-5M preincubated for 5 mins followed by substrate addition and measured every min for 10 mins by Ellman's method relative to control; conditions: dose 1.0 10^-5M, time 15.0 min; how it was run: as §1
[6] = biological target: T2, 5-hydroxytryptamine receptor 4; assay: Binding affinity to human recombinant 5HT4 receptor assessed as inhibition constant incubated for 60 mins
[7] = biological target: T2, 5-hydroxytryptamine receptor 4; assay: Partial agonist activity at human recombinant 5HT4 receptor at 1 x 10^-6M incubated for 60 mins relative to control; assay type: functional; conditions: filed as partial agonist, dose 1.0 10^-6M
[8] = biological target: T2, 5-hydroxytryptamine receptor 4; assay: Partial agonist activity at human recombinant 5HT4 receptor at 1 x 10^-8M incubated for 60 mins relative to control; assay type: functional; conditions: filed as partial agonist, dose 1.0 10^-8M
[9] = biological target: Cholinesterase (Equus caballus) (UniProt P81908); assay: Inhibition of equine serum BuChE using Acetyl and butyrylthiocholine iodide as substrate at 1 x 10^-5M preincubated for 5 mins followed by substrate addition and measured every min for 10 mins by Ellman's method relative to control; conditions: dose 1.0 10^-5M, time 15.0 min
Cholinesterase (Equus caballus), sequence (P81908 whole entry): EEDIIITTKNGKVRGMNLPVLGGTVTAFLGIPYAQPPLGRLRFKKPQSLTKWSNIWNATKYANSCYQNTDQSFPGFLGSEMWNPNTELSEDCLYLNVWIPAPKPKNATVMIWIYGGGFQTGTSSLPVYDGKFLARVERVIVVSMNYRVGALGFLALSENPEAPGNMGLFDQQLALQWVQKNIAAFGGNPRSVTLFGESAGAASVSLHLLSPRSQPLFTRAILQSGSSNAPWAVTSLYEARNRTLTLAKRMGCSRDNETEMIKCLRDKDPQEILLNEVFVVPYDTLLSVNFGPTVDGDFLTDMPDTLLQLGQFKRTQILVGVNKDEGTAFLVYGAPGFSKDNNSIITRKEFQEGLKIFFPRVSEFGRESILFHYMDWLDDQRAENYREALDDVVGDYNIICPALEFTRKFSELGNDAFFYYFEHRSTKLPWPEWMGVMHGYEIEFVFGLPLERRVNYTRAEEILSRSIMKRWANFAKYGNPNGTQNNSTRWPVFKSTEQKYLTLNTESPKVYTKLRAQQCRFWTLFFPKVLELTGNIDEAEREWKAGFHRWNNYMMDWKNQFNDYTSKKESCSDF

[10] = biological target: Acetylcholinesterase (Electrophorus electricus) (UniProt O42275); assay: Displacement of propidium iodide from electric eel AChE 1 x 10^-5M relative to control; conditions: dose 1.0 10^-5M
Acetylcholinesterase (Electrophorus electricus), sequence (O42275 24-633 limits assumed): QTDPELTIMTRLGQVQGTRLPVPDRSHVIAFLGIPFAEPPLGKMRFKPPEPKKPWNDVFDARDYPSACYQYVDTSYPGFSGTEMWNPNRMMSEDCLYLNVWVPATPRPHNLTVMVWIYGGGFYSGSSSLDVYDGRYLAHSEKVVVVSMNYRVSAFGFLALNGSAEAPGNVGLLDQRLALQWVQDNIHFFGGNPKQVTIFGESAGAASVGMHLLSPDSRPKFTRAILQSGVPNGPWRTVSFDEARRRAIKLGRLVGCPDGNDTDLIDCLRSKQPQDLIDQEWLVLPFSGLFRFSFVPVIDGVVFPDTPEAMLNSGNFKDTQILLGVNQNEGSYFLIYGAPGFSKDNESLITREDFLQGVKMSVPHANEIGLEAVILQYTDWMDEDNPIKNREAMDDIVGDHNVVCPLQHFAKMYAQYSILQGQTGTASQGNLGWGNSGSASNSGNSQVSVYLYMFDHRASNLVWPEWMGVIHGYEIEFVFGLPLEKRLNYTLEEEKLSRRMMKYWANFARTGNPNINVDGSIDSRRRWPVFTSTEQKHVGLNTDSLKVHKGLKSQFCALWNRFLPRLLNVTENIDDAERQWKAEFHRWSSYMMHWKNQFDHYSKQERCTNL

[11] = biological target: T2, 5-hydroxytryptamine receptor 4; assay: Partial agonist activity at human recombinant 5HT4 receptor expressed in […] cells assessed as cAMP accumulation by measuring maximum efficacy in presence of serotonin by HTRF analysis relative to control; assay type: functional, cell-based; conditions: filed as partial agonist
How it was run: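 COS-7 cells grown in DMEM with 10 % dialyzed FCS and transiently transfected with HA-tagged h5-HT4R, then plated at 16,000 cells/well. At 24 h, cells were exposed for 10 min at 37 °C to 5-HT4 ligands in HEPES-buffered saline containing 0.1 % BSA and 0.1 mM RO-20-1724. Cells were lysed with 0.1 % Triton X-100 and cAMP measured by HTRF.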

[12] = biological target: T2, 5-hydroxytryptamine receptor 4; assay: (§3) Partial agonist activity at human recombinant 5HT4 receptor transiently transfected in […] cells using p-nitrophenyl phosphate disodium hexahydrate as substrate assessed as induction of sAPPalpha release incubated for 30 mins by microplate reader analysis; assay type: functional, cell-based; conditions: filed as partial agonist
How it was run: (§4)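 COS-7 cells co-transfected with FLG-tagged h5-HT4 receptor and SEAP-tagged mouse APP695, seeded at 300,000 cells/well. At 24 h, cells were exposed to drug for 30 min. Supernatants were collected and secreted SEAP activity read colorimetrically with p-nitrophenyl phosphate as substrate.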

[13] = biological target: T2, 5-hydroxytryptamine receptor 4; assay: as §3, with “release by measuring maximum efficacy” for “release”, “analysis relative to control” for “analysis”; assay type: functional, cell-based; how it was run: as §4

| SMILES | inhibition (Acetylcholinesterase [1]) [%] | IC50 (Acetylcholinesterase [2]) [nM] | inhibition [3] [%] | inhibition [4] [%] | Ki [6] [nM] | other results |
| --- | --- | --- | --- | --- | --- | --- |
| COc1c(C(=O)CCC2CCN(CC3CCCCC3)CC2)cc(F)c(N)c1I | 89 | 234 | 89 | 2 | – | – |
| COc1cc(N)c(Br)cc1C(=O)CCC1CCN(CC2CCCCC2)CC1 | – | – | 105 | 61 | – | inhibition (Acetylcholinesterase [5]): 98% |
| COc1cc(O)c(Cl)cc1C(=O)CCC1CCN(CC2CCCCC2)CC1 | 78 | – | 76 | 2 | – | – |
| Nc1ccc(C(=O)CCC2CCN(CC3CCCCC3)CC2)cc1 | 78 | 317 | 80 | 4 | – | – |
| O=C(CCC1CCN(CC2CCCCC2)CC1)c1ccc(O)cc1 | 35 | – | 102 | 58 | 17.6 | – |
| COc1c(C(=O)CCC2CCN(CC3CCCCC3)CC2)cc(F)c(N)c1Br | 85 | 309 | 80 | 8 | – | – |
| COc1ccccc1C(=O)CCC1CCN(CC2CCCCC2)CC1 | 85 | 166 | 102 | 31 | 121 | – |
| COc1cc(N)c(F)cc1C(=O)CCC1CCN(CC2CCCCC2)CC1 | 96 | – | 102 | 68 | – | Activity [7]: 100%; Activity [8]: 66%; inhibition [9]: 65%; inhibition [10]: 22%; Emax [11]: 67.3%; Activity [12]: Dose-dependent-effect; EC50 [12]: 23 nM; Emax [13]: 19.7% |
| COc1cc(N)c(I)cc1C(=O)CCC1CCN(CC2CCCCC2)CC1 | – | – | 103 | 36 | – | inhibition (Acetylcholinesterase [5]): 88% |
| Nc1ccc(C(=O)CCC2CCN(CC3CCCCC3)CC2)c(OCCF)c1 | 79 | 318 | 100 | 27 | 39.9 | – |
| CCOc1cc(N)ccc1C(=O)CCC1CCN(CC2CCCCC2)CC1 | 93 | 87.1 | 101 | 38 | 24.7 | – |
